Active and inactive are the calls of the source. The calls are words filed in the database; no cut-off is given here.
Experiments:
PC-3 [1] = assay: Induction of autophagy in human PC3 cells transfected with mRFP-GFP-LC3 assessed as LC3 granulation of LC3 at 0.5 uM after 8 hrs by fluorescence microscopic analysis; type: functional, cell-based
Procedure, shortened: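 PC3 cells transfected with an mRFP-GFP-LC3 reporter plasmid, then treated 8 h with 1 μM test agent or 0.5 μM rapamycin (autophagy inducer). Imaged by confocal fluorescence microscopy: yellow puncta (overlapping red/green) scored as autophagosomes, red-only puncta as autolysosomes, since GFP is quenched in acidic lysosomes.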

MCF7 = assay: Cytotoxicity against human MCF7 cells assessed as cell growth inhibition after 24 hrs by MTT assay; type: functional, cell-based; conditions: MCF7, 24 h
Procedure, shortened: (§1)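 Cells seeded 24 h in RPMI 1640 + 10% FBS. RWPE-1 was kept in K-SFM with bovine pituitary extract and EGF. Cells then exposed to compounds for 24 h at 37 °C, 5% CO2, with DMSO vehicle and docetaxel as positive control. MTT added for 4 h, absorbance read at 570 nm. Triplicate runs, IC50 reported as mean of three experiments.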

PC-3 [2] = assay: Cytotoxicity against human PC3 cells assessed as cell growth inhibition after 24 hrs by MTT assay; type: functional, cell-based; conditions: PC-3, 24 h; procedure, shortened: as §1
[3] = Toxicity in athymic Balb/c mouse assessed as body weight loss at 15 mg/kg, ip administered every 2 days for 18 days; type: organism-based; conditions: in vivo
Procedure, shortened: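 Male athymic BALB/c-nu mice bearing subcutaneous PC3M-luc-C6 xenografts, n = 5 per group. Dosing was 15 mg/kg i.p. every 2 days for 18 days versus placebo and docetaxel 15 mg/kg groups. Body weight was recorded over the treatment period.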

PC-3M [4] = assay: Antitumor activity against human PC3M-lluc-C6 cells xenografted in athymic Balb/c mouse assessed as decrease in tumor burden by measuring photon intensity at 15 mg/kg, ip measured on day 18 by bioluminescence method (reference value: 2.332 x 10^10 photons/s/cm2); type: functional
HeLa = assay: Cytotoxicity against human HeLa cells assessed as cell growth inhibition after 24 hrs by MTT assay; type: functional, cell-based; procedure, shortened: as §1
PC-3M [5] = assay: Antitumor activity against human PC3M-lluc-C6 cells xenografted in athymic Balb/c mouse assessed as tumor growth inhibition at 15 mg/kg, ip administered every 2 days measured on day 18; type: functional; conditions: read-out: TGI
PC-3 [6] = assay: Induction of morphological changes in human PC3 cells assessed as formation of massive cytoplasmic vacuoles at 1 uM after 12 hrs by confocal microscopic analysis; type: functional, cell-based
DU-145 = assay: Cytotoxicity against human DU145 cells assessed as cell growth inhibition after 24 hrs by MTT assay; type: functional, cell-based; conditions: DU-145, 24 h; procedure, shortened: as §1
MDA-MB-231 = assay: Cytotoxicity against human MDA-MB-231 cells assessed as cell growth inhibition after 24 hrs by MTT assay; type: functional, cell-based; conditions: MDA-MB-231, 24 h; procedure, shortened: as §1
K562 = assay: Cytotoxicity against human K562 cells assessed as cell growth inhibition after 24 hrs by MTT assay; type: functional, cell-based; conditions: K562, 24 h; procedure, shortened: as §1
RWPE-1 = assay: Cytotoxicity against human RWPE1 cells assessed as cell growth inhibition after 24 hrs by MTT assay; type: cell-based; conditions: RWPE-1, 24 h; procedure, shortened: as §1
PC-3M [7] = assay: Antitumor activity against human PC3M-lluc-C6 cells xenografted in athymic Balb/c mouse assessed as decrease in tumor burden by measuring photon intensity at 15 mg/kg, ip measured on day 9 by bioluminescence method (reference value: 6.501 x 10^9 photons/s/cm2); type: functional

Row | SMILES | Activity (PC-3 [1]) | IC50 (MCF7) [nM] | IC50 (PC-3 [2]) [nM] | Activity [3] [g] | Activity (PC-3M [4]) [×10⁹ /s/cm2] | IC50 (HeLa) [nM] | inhibition in vivo at 15 mg/kg (PC-3M [5]) [%] | Activity (PC-3 [6]) | IC50 (DU-145) [nM] | IC50 (MDA-MB-231) [nM] | IC50 (K562) [nM] | IC50 (RWPE-1) [nM] | Activity (PC-3M [7]) [×10⁹ /s/cm2]
1 | CO[C@H]1C[C@@H]2CC[C@@H](C)[C@@](O)(O2)C(=O)C(=O)N2CCCC[C@H]2C(=O)O[C@H]([C@H](C)C[C@@H]2CC[C@@H](O)[C@H](OC)C2)CC(=O)[C@H](C)/C=C(\C)[C@@H](O)[C@@H](OC)C(=O)[C@H](C)C[C@H](C)/C=C/C=C/C=C/1C | Active |  |  |  |  |  |  |  |  |  |  |  | 
2 | CC(=O)O[C@@]12CO[C@@H]1C[C@H](O)[C@@]1(C)C(=O)[C@H](O)C3=C(C)[C@@H](OC(=O)[C@H](O)[C@@H](NC(=O)OC(C)(C)C)c4ccccc4)C[C@@](O)([C@@H](OC(=O)c4ccccc4)[C@H]21)C3(C)C [DOCETAXEL ANHYDROUS] |  | 22 | 13 | 13.3 | 1.92 | 61 | 92 | inactive | 26 | 32 | 39 | 1730 | 3.513
3 | C[C@@H]1C[C@H](O)C[C@H]2c3cc(OCc4cc(C(F)(F)F)cc(C(F)(F)F)c4)c(OCc4cc(C(F)(F)F)cc(C(F)(F)F)c4)cc3CCN12 |  | 1870 | 680 |  |  | 2840 |  | Active | 1870 | 560 | 1150 | 2320 | 
4 | Cc1cc(C)cc(COc2cc3c(cc2OCc2cc(C)cc(C)c2)[C@@H]2C[C@](C)(O)C[C@@H](C)N2CC3)c1 |  | 500 | 890 |  |  | 1250 |  | Active | 1950 | 2350 | 1460 | 4770 | 
5 | C[C@@H]1C[C@@H](O)C[C@H]2c3cc(OCc4cc(C(F)(F)F)cc(C(F)(F)F)c4)c(OCc4cc(C(F)(F)F)cc(C(F)(F)F)c4)cc3CCN12 |  | 520 | 450 |  |  | 2010 |  | Active | 1740 | 510 | 1350 | 1150 | 
6 | C[C@@H]1C[C@@](C)(O)C[C@H]2c3cc(OCc4cccc(F)c4)c(OCc4cccc(F)c4)cc3CCN12 |  | 470 | 410 |  |  | 960 |  | Active | 2140 | 590 | 1010 | 1860 | 
7 | C[C@@H]1C[C@@H](O)C[C@H]2c3cc(OCc4cccc(F)c4)c(OCc4cccc(F)c4)cc3CCN12 |  | 490 | 820 |  |  | 1730 |  | Active | 3850 | 580 | 1420 | 1490 | 
